How the values were obtained:
[1] = target: Cytochrome P450 2C9 (Homo sapiens, UniProt P11712); experiment: Inhibition of human microsomal CYP2C9 expressed in baculovirus infected BTI-TN-5B1-4 cells incubated for 30 mins by luciferase assay
[2] = Cytotoxicity against human THP1 cells assessed as decrease in viable cells after 72 hrs by MTT assay; type: cell-based, THP-1; conditions: THP1 cells
In short: (§1)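 THP-1-derived macrophages exposed to compounds for 72 h, tested at 100 μM or in dose-response; viability read by MTT colorimetric assay.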

[3] = system: Leishmania infantum; experiment: Antileishmanial activity against Leishmania infantum amastigote form after 72 hrs by steady-Glo reagent based assay; type: functional, organism-based
In short: (§2)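 Intramacrophage L. infantum amastigotes in THP-1-derived macrophages, tested at 50 μM or in dose-response. Plates held 72 h at 37 °C, 5% CO2. Medium was replaced by PBS, macrophages lysed, and parasites read by Steady-Glo luminescence. High-content imaging gave host cell number, infection ratio (infected/total cells) and parasites per infected cell. Values are means of at least two independent experiments.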

[4] = system: Leishmania infantum; experiment: Antileishmanial activity against Leishmania infantum amastigote form; type: functional, organism-based; in short: as §2
[5] = Cytotoxicity against human U2OS cells assessed as decrease in viable cells after 72 hrs by cell number count in anti-T. cruzi high content imaging assay; conditions: U2OS cells
[6] = target: T1, Pteridine reductase, putative (Trypanosoma brucei) (UniProt Q581W1); experiment: Inhibition of Trypanosoma brucei PTR1 at 50 uM using H2B as substrate in presence of NADPH by photometric analysis relative to control
T1 sequence (whole entry): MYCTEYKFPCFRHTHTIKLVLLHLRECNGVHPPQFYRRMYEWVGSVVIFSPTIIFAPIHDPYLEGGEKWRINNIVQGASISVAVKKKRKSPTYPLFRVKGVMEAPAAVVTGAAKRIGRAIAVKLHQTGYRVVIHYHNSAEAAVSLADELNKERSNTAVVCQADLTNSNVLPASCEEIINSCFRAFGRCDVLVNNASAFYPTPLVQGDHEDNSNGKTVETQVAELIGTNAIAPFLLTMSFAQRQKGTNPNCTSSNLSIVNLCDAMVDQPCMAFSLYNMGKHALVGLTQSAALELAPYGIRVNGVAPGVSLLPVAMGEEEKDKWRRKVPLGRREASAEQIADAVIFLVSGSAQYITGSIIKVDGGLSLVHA

[7] = target: CYP2C9 (Homo sapiens, UniProt P11712); experiment: Inhibition of human microsomal CYP2C9 expressed in baculovirus infected BTI-TN-5B1-4 cells at 10 uM incubated for 30 mins by luciferase assay relative to control; type: ADME
Sequence of CYP2C9 (P11712 whole entry): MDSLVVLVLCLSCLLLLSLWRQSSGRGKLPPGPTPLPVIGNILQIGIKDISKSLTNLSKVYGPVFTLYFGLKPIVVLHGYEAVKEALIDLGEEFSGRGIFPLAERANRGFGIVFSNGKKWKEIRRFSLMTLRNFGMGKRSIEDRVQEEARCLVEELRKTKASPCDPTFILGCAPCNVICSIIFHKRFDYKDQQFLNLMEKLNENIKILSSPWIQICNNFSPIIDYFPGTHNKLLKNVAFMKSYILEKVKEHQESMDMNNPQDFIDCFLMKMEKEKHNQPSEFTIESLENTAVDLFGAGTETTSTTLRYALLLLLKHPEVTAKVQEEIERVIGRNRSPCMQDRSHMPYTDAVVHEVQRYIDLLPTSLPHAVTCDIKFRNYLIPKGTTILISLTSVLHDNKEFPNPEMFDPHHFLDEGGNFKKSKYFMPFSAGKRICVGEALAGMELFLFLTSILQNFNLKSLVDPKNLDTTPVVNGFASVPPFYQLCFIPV
In short: (§3)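 CYP1A2, 2C9, 2C19, 2D6 and 3A4 in microsomes from baculovirus-infected insect cells, each with a P450-Glo luminogenic substrate. Inhibition read as loss of light; single-point at 10 μM, triplicate.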

[8] = system: Trypanosoma brucei; experiment: Potentiation of methotrexate-induced antitrypanosomal activity against Trypanosoma brucei Lister 427 bloodstream form at 10 uM after 72 hrs by resazurin dye-based assay; type: functional
[9] = Cytotoxicity against human U2OS cells assessed as viable cells at 50 uM after 72 hrs by MTT assay relative to control; type: cell-based; conditions: read-out: Activity
[10] = target: CYP2D6 (Homo sapiens, UniProt P10635); experiment: Inhibition of human microsomal CYP2D6 expressed in baculovirus infected BTI-TN-5B1-4 cells at 10 uM incubated for 30 mins by luciferase assay relative to control; type: ADME; in short: as §3
Sequence of CYP2D6 (P10635 whole entry): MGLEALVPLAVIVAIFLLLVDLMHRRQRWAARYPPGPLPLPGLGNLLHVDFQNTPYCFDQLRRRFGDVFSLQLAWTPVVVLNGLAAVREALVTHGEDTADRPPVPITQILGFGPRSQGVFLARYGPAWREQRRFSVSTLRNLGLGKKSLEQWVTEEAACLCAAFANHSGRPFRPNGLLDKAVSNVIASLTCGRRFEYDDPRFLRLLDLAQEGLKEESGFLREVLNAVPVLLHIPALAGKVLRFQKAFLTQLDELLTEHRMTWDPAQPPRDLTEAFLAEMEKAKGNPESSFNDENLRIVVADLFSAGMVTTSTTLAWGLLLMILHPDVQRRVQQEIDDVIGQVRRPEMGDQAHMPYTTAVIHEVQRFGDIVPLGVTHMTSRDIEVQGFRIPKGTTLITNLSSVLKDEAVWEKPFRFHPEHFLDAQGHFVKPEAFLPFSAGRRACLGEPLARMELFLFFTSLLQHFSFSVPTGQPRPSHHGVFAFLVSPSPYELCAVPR

[11] = system: Trypanosoma brucei; experiment: Potentiation of methotrexate-induced antitrypanosomal activity against Trypanosoma brucei Lister 427 bloodstream form at 10 uM after 72 hrs by resazurin dye-based assay relative to control; type: functional
[12] = Cytotoxicity against human A549 cells assessed as growth inhibition at 10 uM after 48 hrs by CellTiter-Glo assay relative to control; values are per cent of control; conditions: A549 cells
[13] = target: T2, CYP1A2 (Homo sapiens, UniProt P05177); experiment: Inhibition of human microsomal CYP1A2 expressed in baculovirus infected BTI-TN-5B1-4 cells at 10 uM incubated for 30 mins by luciferase assay relative to control; type: ADME; in short: as §3
T2 sequence (P05177 whole entry): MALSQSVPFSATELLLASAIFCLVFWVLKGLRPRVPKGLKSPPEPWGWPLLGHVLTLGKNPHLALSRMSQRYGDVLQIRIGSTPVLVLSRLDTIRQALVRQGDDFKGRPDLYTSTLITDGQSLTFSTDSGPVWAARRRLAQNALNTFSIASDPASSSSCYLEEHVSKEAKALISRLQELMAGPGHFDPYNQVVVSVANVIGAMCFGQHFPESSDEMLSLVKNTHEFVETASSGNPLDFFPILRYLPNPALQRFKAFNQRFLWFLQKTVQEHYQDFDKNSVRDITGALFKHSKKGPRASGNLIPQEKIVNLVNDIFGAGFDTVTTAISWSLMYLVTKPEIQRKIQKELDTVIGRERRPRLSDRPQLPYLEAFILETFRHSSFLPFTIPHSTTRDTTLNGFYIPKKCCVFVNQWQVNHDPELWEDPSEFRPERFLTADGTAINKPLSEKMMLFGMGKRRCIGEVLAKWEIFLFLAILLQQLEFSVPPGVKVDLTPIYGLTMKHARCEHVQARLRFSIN

[14] = Selectivity index, ratio of CC50 for human U2OS cells to EC50 for Trypanosoma cruzi amastigote form; type: toxicity; conditions: read-out: Ratio CC50/EC50
In short: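 Selectivity index = CC50 in the human host or cytotoxicity cell line divided by parasite EC50.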

[15] = target: CYP3A4 (Homo sapiens, UniProt P08684); experiment: Inhibition of human microsomal CYP3A4 expressed in baculovirus infected BTI-TN-5B1-4 cells at 10 uM incubated for 30 mins by luciferase assay relative to control; type: ADME; in short: as §3
Sequence of CYP3A4 (P08684 whole entry): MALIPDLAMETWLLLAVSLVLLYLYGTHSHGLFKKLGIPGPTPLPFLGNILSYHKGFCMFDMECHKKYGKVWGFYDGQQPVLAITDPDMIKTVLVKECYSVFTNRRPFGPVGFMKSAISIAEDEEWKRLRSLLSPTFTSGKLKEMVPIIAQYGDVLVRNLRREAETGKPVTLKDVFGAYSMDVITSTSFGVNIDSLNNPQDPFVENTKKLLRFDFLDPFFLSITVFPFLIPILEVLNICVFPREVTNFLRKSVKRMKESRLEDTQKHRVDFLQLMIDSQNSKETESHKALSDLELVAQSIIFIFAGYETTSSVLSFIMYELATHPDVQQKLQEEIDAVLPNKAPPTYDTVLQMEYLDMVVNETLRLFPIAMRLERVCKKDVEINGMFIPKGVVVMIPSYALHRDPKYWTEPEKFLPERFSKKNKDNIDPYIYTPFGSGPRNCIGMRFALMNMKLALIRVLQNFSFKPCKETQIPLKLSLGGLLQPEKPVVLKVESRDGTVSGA

[16] = target: Aurora kinase B (Homo sapiens, UniProt Q96GD4); experiment: Inhibition of recombinant full-length human aurora B kinase expressed in baculovirus system at 10 uM using MBP as substrate incubated for 45 mins by ADP-glo kinase assay; conditions: probe MBP
Sequence of Aurora kinase B (Q96GD4 whole entry): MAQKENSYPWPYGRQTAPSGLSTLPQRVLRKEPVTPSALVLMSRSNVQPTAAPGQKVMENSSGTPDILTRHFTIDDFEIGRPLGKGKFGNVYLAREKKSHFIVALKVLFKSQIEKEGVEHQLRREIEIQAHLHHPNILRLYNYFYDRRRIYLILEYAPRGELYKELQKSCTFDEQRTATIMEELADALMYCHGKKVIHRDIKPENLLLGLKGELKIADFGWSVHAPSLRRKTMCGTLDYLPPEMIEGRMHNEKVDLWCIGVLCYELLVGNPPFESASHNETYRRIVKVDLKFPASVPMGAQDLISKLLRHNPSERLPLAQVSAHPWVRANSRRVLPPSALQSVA
In short: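 Aurora B activity measured as ADP formation via coupled luciferase ADP-Glo luminescence; single-point at 10 μM, triplicate.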

[17] = target: hERG (KCNH2) (Homo sapiens, UniProt Q12809); experiment: Inhibition of human ERG at 10 uM incubated for 2 hrs by fluorescence polarisation assay relative to control
Sequence of hERG (KCNH2) (Q12809 whole entry): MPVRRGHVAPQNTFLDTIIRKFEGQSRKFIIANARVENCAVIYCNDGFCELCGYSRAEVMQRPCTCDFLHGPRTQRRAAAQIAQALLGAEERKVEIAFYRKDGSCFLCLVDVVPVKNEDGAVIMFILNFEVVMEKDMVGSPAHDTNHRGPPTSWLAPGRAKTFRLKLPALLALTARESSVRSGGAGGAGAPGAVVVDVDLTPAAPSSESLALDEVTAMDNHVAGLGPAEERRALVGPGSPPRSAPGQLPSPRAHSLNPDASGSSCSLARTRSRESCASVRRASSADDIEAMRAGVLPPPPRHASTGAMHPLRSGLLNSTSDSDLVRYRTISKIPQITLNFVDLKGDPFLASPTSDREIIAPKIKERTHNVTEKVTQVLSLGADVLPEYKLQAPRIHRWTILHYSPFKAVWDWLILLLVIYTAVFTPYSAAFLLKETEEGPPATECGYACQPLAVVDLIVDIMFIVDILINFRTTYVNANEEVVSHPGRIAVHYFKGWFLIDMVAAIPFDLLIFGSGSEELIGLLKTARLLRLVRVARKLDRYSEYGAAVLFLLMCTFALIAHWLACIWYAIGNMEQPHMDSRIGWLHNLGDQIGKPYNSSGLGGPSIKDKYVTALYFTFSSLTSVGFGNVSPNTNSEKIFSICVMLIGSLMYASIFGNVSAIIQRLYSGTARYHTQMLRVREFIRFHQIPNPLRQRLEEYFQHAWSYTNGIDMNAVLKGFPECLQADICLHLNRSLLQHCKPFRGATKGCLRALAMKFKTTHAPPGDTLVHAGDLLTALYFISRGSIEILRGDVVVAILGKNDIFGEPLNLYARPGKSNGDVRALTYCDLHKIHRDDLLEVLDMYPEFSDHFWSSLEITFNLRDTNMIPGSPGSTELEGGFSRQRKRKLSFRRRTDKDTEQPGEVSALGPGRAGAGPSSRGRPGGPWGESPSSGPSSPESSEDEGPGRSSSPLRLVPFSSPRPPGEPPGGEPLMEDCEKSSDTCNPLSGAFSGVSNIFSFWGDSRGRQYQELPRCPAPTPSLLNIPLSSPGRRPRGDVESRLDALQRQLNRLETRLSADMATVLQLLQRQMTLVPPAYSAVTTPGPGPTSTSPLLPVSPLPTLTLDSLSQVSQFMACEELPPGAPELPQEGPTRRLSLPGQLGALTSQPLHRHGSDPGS

[18] = target: CYP2C19 (Homo sapiens, UniProt P33261); experiment: Inhibition of human microsomal CYP2C19 expressed in baculovirus infected BTI-TN-5B1-4 cells at 10 uM incubated for 30 mins by luciferase assay relative to control; type: ADME; in short: as §3
Sequence of CYP2C19 (P33261 whole entry): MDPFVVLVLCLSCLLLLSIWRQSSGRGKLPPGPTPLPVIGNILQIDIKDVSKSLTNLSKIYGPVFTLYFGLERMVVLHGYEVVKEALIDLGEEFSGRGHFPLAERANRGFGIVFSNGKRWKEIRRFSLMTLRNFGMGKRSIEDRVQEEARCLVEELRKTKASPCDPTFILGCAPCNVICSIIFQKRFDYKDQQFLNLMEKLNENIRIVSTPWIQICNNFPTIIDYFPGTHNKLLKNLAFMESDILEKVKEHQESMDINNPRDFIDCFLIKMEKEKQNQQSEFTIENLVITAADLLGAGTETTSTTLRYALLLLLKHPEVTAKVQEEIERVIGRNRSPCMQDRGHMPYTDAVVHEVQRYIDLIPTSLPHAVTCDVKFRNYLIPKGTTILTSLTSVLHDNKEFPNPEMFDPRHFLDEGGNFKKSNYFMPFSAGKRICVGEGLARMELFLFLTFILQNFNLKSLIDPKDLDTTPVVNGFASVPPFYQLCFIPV

[19] = Cytotoxicity against human THP1 cells assessed as viable cells at 100 uM after 72 hrs by MTT assay relative to control; type: cell-based, THP-1; conditions: read-out: Activity; in short: as §1
[20] = system: Trypanosoma cruzi; experiment: Antitrypanosomal activity against Trypanosoma cruzi amastigote form infected in human U2OS cells assessed as parasite growth inhibition after 72 hrs; type: functional, organism-based
In short: (§4)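 U2OS monolayers grown for 24 h, then infected with tissue-derived trypomastigotes of T. cruzi Y strain. Compounds were added 24 h after infection at 50 μM (single-point) or in dose-response, with 72 h exposure. Plates were fixed, stained and analysed by high-content imaging; activity was normalized to infected and non-infected controls. Means of at least two experiments; benznidazole as reference.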

[21] = system: Trypanosoma cruzi; experiment: Antitrypanosomal activity against Trypanosoma cruzi amastigote form infected in human U2OS cells assessed as parasite growth inhibition at 50 uM after 72 hrs relative to control; type: functional; conditions: read-out: GI; in short: as §4
[22] = system: Trypanosoma brucei; experiment: Antitrypanosomal activity against Trypanosoma brucei Lister 427 bloodstream form after 72 hrs by SYBR Green assay; type: functional, organism-based; conditions: Lister 427, 72 h
[23] = system: Trypanosoma brucei; experiment: Antitrypanosomal activity against Trypanosoma brucei Lister 427 bloodstream form assessed as parasite growth inhibition at 50 uM after 72 hrs by SYBR Green assay relative to control; type: functional; conditions: Lister 427, 72 h, read-out: GI
[24] = Cytotoxicity against human 786-O cells assessed as inhibition of mitochondrial viability at 10 uM after 6 hrs by CMXRos staining based assay relative to control; type: cell-based, 786-0; conditions: read-out: INH
In short: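 Mitochondrial toxicity monitored by MitoTracker Red CMXRos uptake and high-content imaging; compound at 10 μM, triplicate.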

[25] = system: Leishmania infantum; experiment: Antileishmanial activity against Leishmania infantum amastigote form assessed as parasite growth inhibition at 50 uM after 72 hrs by steady-Glo reagent based assay relative to control; type: functional; conditions: read-out: GI; in short: as §2
[26] = system: Trypanosoma brucei; experiment: Antitrypanosomal activity against Trypanosoma brucei Lister 427 bloodstream form at 10 uM after 72 hrs by resazurin dye-based assay relative to control; type: functional
[27] = target: T3, Pteridine reductase 1 (Leishmania major) (UniProt Q01782); experiment: Inhibition of Leishmania major PTR1 at 50 uM using H2B as substrate in presence of NADPH by photometric analysis relative to control
T3 sequence (whole entry): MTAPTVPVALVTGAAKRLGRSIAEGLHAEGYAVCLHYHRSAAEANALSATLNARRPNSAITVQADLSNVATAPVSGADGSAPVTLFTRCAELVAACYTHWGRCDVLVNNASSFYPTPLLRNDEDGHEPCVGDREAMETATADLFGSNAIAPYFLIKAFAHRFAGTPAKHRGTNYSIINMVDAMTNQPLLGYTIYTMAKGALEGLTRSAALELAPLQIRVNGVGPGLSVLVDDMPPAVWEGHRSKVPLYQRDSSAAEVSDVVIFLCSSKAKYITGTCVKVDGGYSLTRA

[28] = Cytotoxicity against human WI38 cells assessed as growth inhibition at 10 uM after 48 hrs by CellTiter-Glo assay relative to control; values are per cent of control; conditions: WI38 cells

Sequence of Cytochrome P450 2C9 (P11712 whole entry): as the sequence (P11712 whole entry) above

## CCCCCCCCCCCCCCCCOP(=O)([O-])OCC[N+](C)(C)C [MILTEFOSINE]
[1]
  IC50: > 100 µM
[2]
  CC50 at 72 h: 15 µM
[3]
  EC50: 2.51 to 2.8 µM
[4]
  EC50: 1.29 µM
[5]
  CC50 at 72 h: 11.5 µM

## C[C@@H]1[C@H](O)[C@@H](C)/C=C/C=C/C=C/C=C/C=C/C=C/C=C/[C@H](O[C@@H]2O[C@H](C)[C@@H](O)[C@H](N)[C@@H]2O)C[C@@H]2O[C@](O)(C[C@@H](O)C[C@@H](O)[C@H](O)CC[C@@H](O)C[C@@H](O)CC(=O)O[C@H]1C)C[C@H](O)[C@H]2C(=O)O [AMPHOTERICIN B]
[1]
  IC50: > 100 µM
[2]
  CC50 at 72 h: 16.9 µM
[3]
  EC50: 0.2 µM
[4]
  EC50: 1.14 µM

## CSc1ccc(/C=N/NC(N)=S)cc1
[6]
  inhibition: 9.49%
[7]
  inhibition at 0.5 h, 10 µM: 12.4%
[8]
  PF: 2.24
[9]
  viability at 72 h, 50 µM: 42.7%
[10]
  inhibition at 0.5 h, 10 µM: 35.9%
[11]
  Activity: 88.67%
[12]
  cell growth (% of control) at 48 h, 10 µM: 136%
[13]
  inhibition at 0.5 h, 10 µM: 27%
[14]
  selectivity ratio: > 17
[15]
  inhibition at 0.5 h, 10 µM: -15.9%
[16]
  inhibition at 0.75 h, 10 µM: -12.2%
[17]
  inhibition at 2 h, 10 µM: -2.87%
[18]
  inhibition at 0.5 h, 10 µM: -38.2%
[19]
  viability at 72 h, 100 µM: 35.7%
[20]
  EC50: 2.58 to 29.5 µM
[21]
  inhibition of growth at 50 µM: 89.3%
[22]
  EC50: 44.4 µM
[5]
  CC50 at 72 h: > 44 µM
[23]
  inhibition of growth at 50 µM: 82.6%
[24]
  cytotoxicity at 6 h, 10 µM: -10.8%
[25]
  inhibition of growth at 50 µM: 34.1%
[26]
  Activity: 15.33%
[27]
  inhibition: 11.2%
[28]
  cell growth (% of control) at 48 h, 10 µM: 107%

Reference: ChEMBL document CHEMBL4196006, “Aryl thiosemicarbazones for the treatment of trypanosomatidic infections” (Eur J Med Chem, 2018)
